HKDC1 inh: inhibitors of human hexokinase HKDC1; AID 493160; Q2TB90; hit rate 0.16% among 340,000; inhibition, % at 20 µM; recombinant HKDC1, G6PDH/diaphorase resazurin coupled fluorescence;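 active = inhibition above about 35% when tested at 20 µM, limit read from the data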;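 note: plate controls were DMSO wells with enzyme for no effect and DMSO wells lacking enzyme for full effect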
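Test system: recombinant HKDC1 (HK5) hexokinase enzyme, produced in-house; Amount: enzyme 5 µg/mL final; Buffer or medium: Tris pH 8.0 buffer with MgCl2, Tween-20, BSA, BME; Reagent: glucose and ATP substrates; Doses: 20 µM test compound, 1% DMSO; Incubation: 90 min reaction incubation at room temperature, dark; Detection: resorufin fluorescence at 613 nm.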
Diaph inh CS: inhibits diaphorase or chemically oxidizes, flagging diaphorase assay artifacts; AID 1217; inhibition, % at 20 µM; diaphorase resazurin-to-resorufin fluorescence, NADH, 16 min; bacterial (C. kluyveri) enzyme, not human; hit rate 0.69% among 190,000;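 active = primary screen inhibition at 20 µM above a set limit, cut at about 50% in these data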;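 note: plate controls were DMSO with full reaction for no effect and wells lacking NADH for full effect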
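System: Bacterial diaphorase enzyme (C. kluyveri) | Incubation: 16-min room-temperature incubation before reading | Benchmarks: No-NADH positive control and DMSO neutral control | Measured by: Resorufin fluorescence 544/590 nm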
PfGluPho inh: PfG6PD (Plasmodium falciparum) enzyme inhibition; PfGluPho enzyme, NADPH resazurin-diaphorase fluorescence; inhibition, % at 20 µM; hit rate 0.78% among 350,000;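 active = inhibition reaching at least a set limit at 20 µM in the primary screen, cut at about 59% in these data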;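 note: 0% = DMSO wells with substrate and 100% = DMSO wells lacking glucose-6-phosphate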
Diaph act CS: activates diaphorase or chemically reduces, flagging diaphorase assay artifacts | Diaphorase/resazurin coupled assay, resorufin fluorescence, 16 min; active compounds read high; 1 = vehicle wells, 0 = NADH-free wells | hit rate 0.005% among 190,000 | activation factor at 20 µM;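 active = diaphorase activity raised at least twofold by the compound at 20 µM; inactive = activation factor below 2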
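Material: Clostridium kluyveri diaphorase, purified enzyme; Quantity: enzyme 0.07 U/mL final; Medium: HEPES pH 7.4 buffer with MgCl2 and Tween 20; Dosing: single compound dose of 20 µM, 1% DMSO final; Schedule: 16 min reaction at room temperature; Measured by: red resorufin fluorescence at 544/590 nm excitation/emission.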
G6PDH counter: counter-screen for G6PDH assay hits: L. mesenteroides G6PDH inhibition | Purified L. mesenteroides G6PDH, diaphorase/resazurin coupled fluorescence, 45 min | inhibition, % at 5 µM | AID 1020 | hit rate 0.12% among 200,000; in the data active = inhibition above about 50%
PfGluPho conf: confirmation of Plasmodium falciparum G6PD inhibitors | hit rate 34% among 2,400 | inhibition, % at 20 µM | shares compounds with PfGluPho inh | recombinant PfGluPho, NADPH-diaphorase-resazurin fluorescence;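 active = inhibition of at least 50% at 20 µM in any single replicate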;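 note: 0% = DMSO with substrate and 100% = DMSO lacking glucose-6-phosphate substrate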
Diaph ctr 10uM: inhibits diaphorase or oxidizes, flagging false PfG6PD hits. shares compounds with PfGluPho inh. diaphorase-coupled resazurin reduction, fluorescence, NADPH 10 uM. inhibition, % at 20 µM. hit rate 39% among 820. AID 504862;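 active = average inhibition reaching 50% or more with the compound at 20 µM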;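 note: resorufin red fluorescence formed as diaphorase reduces resazurin using NADPH; 0% = DMSO with enzyme and 100% = DMSO without enzyme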
Diaph ctr 30uM: inhibits diaphorase or oxidizes, flagging false PfG6PD hits | shares compounds with PfGluPho inh | Diaphorase/resazurin coupled assay, resorufin fluorescence, 30 uM NADPH | inhibition, % at 20 µM | hit rate 29% among 820 | AID 504863;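 active = inhibition averaging 50% or more, tested at 20 µM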;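 note: 0% = DMSO with enzyme and 100% = DMSO wells lacking diaphorase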
The depositor's hits bear a star; nt = not tested or not shown. The list is not random: actives were taken first. Their share in the collection is about 1.3%.

SMILES	HKDC1 inh	Diaph inh CS	PfGluPho inh	Diaph act CS	G6PDH counter	PfGluPho conf	others
Cc1nc2ccc(Nc3nc4cc(S(=O)(=O)N5CCOCC5)ccc4o3)cc2s1	0.6	41.7	92.7*	0.6	4.8	54.3*	Diaph ctr 10uM=18.6;Diaph ctr 30uM=23.6
C=CCn1cnc2scc(-c3ccc(C)c(C)c3)c2c1=O	12.3	15.2	-7.9	0.8	6.6	nt
COC1=C(N)C(=O)c2nc(C)ccc2C1=O	31.5	nt	108.6*	nt	nt	93.2*	Diaph ctr 10uM=49.0;Diaph ctr 30uM=56.8*
CC(C)(C)NC(=O)CN(C(=O)CNS(=O)(=O)c1ccccc1)c1ccc2c(c1)OCCO2	-1.7	5.9	3.9	0.9	15.0	nt
Cc1ccc(C2(c3ccc(C)cc3)CC2C(=O)Nc2ccc([N+](=O)[O-])cc2O)cc1 (centres undefined)	-1.6	19.3	92.5*	0.8	5.1	19.1
COc1cccc2c(SCC(=O)N/N=C/c3ccccc3)cc(C)nc12	-4.7	11.7	2.2	0.9	-22.5	nt
CCCOc1cc(N)ccc1C(=O)OCCN(CC)CC	-7.1	nt	-6.6	nt	nt	nt
CCN(CC(=O)NCc1ccncc1)S(=O)(=O)c1cc(Cl)ccc1Cl	4.5	nt	-13.0	nt	nt	nt
CCOC(=O)c1nnn2c1nc(N(CC)CC)c1ccccc12	1.3	nt	-6.9	nt	nt	nt
COc1cc(N=C2C(=O)N3c4c(cccc42)C(C)=CC3(C)C)cc(OC)c1	14.9	24.2	28.9	0.8	17.8	nt
c1ccc(CNc2cncnc2)cc1	-6.8	nt	-8.6	nt	nt	nt
CN1CCN(C(=O)C2CCN(S(=O)(=O)c3ccc(F)cc3)CC2)CC1	-3.3	nt	2.3	nt	nt	nt
Cc1ccc(-n2c(C)cc(C(=O)CSc3nncs3)c2C)cc1	-9.4	6.2	62.1*	0.9	6.7	23.2
Cc1cccc(C(=O)Nc2ccc(C(=O)c3ccncc3)cc2)c1	nt	nt	64.3*	nt	nt	9.6
O=S(=O)(c1ccc(Cl)cc1)N1CCN=C1SCc1cccc(Cl)c1	1.9	23.2	43.1	0.8	-0.8	nt
CCCCCN1CC(=O)N2C(C)c3[nH]c4ccccc4c3C[C@H]2C1=O (some centres undefined)	-0.2	nt	-7.8	nt	nt	nt
COc1cc(OC)c(OC)cc1/C=C/c1ccnc2ccccc12	3.7	nt	86.5*	nt	nt	14.3
CCN(C(=O)CSc1nc2n[nH]c(C)c2c(=N)n1-c1ccc(Cl)c(C)c1)c1cccc(C)c1	0.6	nt	8.4	nt	nt	nt
Cc1[nH][nH]c(=O)c1C(c1ccc(Cl)cc1)c1c(C)[nH][nH]c1=O	-0.2	nt	7.2	nt	nt	nt
Cc1cc(OCC(O)CN)ccc1Cl (centres undefined)	-4.8	-13.5	-7.8	1.1	0.4	nt
O=[N+]([O-])c1cc(-c2ccc(C(=S)N3CCOCC3)o2)ccc1Cl	13.9	33.4	69.3*	0.7	25.0	40.8
C=CCN1C=C2C(=O)C(C)(OC(=O)C3CCCC3)C(=O)C(c3ccccc3)=C2C=C1CCCC(=O)OC (centres undefined)	13.1	nt	-1.3	nt	nt	nt
Cc1cccnc1Nc1nc(-c2ccccc2)cs1	2.9	nt	22.9	nt	nt	nt
Cc1nc(-c2ccc(Cl)cc2)sc1C1(C)CC(c2cccc(Cl)c2)=NO1 (centres undefined)	-0.9	nt	13.2	nt	nt	nt
Cc1cccc(OCCC(=O)NCC(=O)Nc2cccc(C)c2C)c1	-3.8	3.7	104.8*	1	2.0	91.4*	Diaph ctr 10uM=80.6*;Diaph ctr 30uM=67.0*
SMILES	HKDC1 inh	Diaph inh CS	PfGluPho inh	Diaph act CS	G6PDH counter	PfGluPho conf	others
Cn1c2ccccc2c(=O)c2cc(C#Cc3ccc(N)cc3)ccc21	-1.7	nt	79.3*	nt	nt	41.9
CC1=CC(C)(C)N2C(=O)C(=Nc3ccc(O)cc3)c3cccc1c32	20.4	nt	94.0*	nt	nt	23.3
CC(Sc1ccc(S(=O)(=O)N2CCOCC2)cn1)c1ccccc1Cl (centres undefined)	8.4	nt	47.7	nt	nt	3.9
NNC(=O)CCN1CCN(C(c2ccccc2)c2ccccc2)CC1	9.8	7.1	-23.4	0.9	10.1	nt
CCCOc1ccc(N)cc1N	26.4	37.6	115.4*	0.6	42.2	69.6*	Diaph ctr 10uM=51.7*;Diaph ctr 30uM=50.6*
O=C(CSc1nc2cc(Cl)ccc2s1)c1ccco1	4.0	24.3	113.5*	0.8	2.5	56.2*	Diaph ctr 10uM=44.5;Diaph ctr 30uM=28.8
CCCSC1=C(C#N)C(c2cccs2)CC(=O)N1 (centres undefined)	-1.0	nt	-1.5	nt	nt	nt
CCCCC1=CC2=C(c3ccco3)C(=O)C(C)(OC(=O)c3ccc(OC)cc3)C(=O)C2=CN1c1ccc(OC)cc1 (centres undefined)	12.7	nt	19.4	nt	nt	nt
COc1ccc(/C=C(/NC(=O)c2ccccc2)C(=O)N/N=C/c2cccs2)cc1OC	-2.4	12.8	8.6	0.9	-5.2	nt
O=S(=O)(c1cccs1)N1CN(Cc2cccs2)c2nc3ccccc3nc21	10.4	29.5	68.7*	0.7	-35.4	35.1
Nc1nc(-c2cc(O)ccc2[N+](=O)[O-])cc(-c2ccccc2)c1[N+](=O)[O-]	11.7	nt	75.5*	nt	nt	-4.1
CCCCCC(=O)NC(NC(=S)NC1CCS(=O)(=O)C1)C(Cl)(Cl)Cl (centres undefined)	-10.7	5.4	62.8*	0.9	3.6	0.4
Cc1ccc(-n2c(N)c(C(=O)Nc3ccccc3F)sc2=S)cc1C	-3.1	28.3	69.7*	0.7	7.0	-3.3
O=C(COC(=O)c1cc(Cl)nc2ccccc12)c1ccc(Cl)cc1	0.0	12.9	-11.6	0.9	3.1	nt
O=C(Nc1cccc(F)c1)c1ccc(-c2ccccc2Cl)o1	1.7	9.6	78.8*	0.9	17.8	-6.9
C[C@H](CO)N1C[C@H](C)[C@@H](CN(C)C(=O)Nc2ccc(C(F)(F)F)cc2)Oc2c(cccc2N(C)C)C1=O	-1.4	nt	82.0*	nt	nt	64.2*	Diaph ctr 10uM=53.5*;Diaph ctr 30uM=47.9
CCC(C)(C)NC(=O)C(c1ccc(C)cc1)N(Cc1cccs1)C(=O)c1ccc2c(c1)OCCO2 (centres undefined)	-7.8	15.7	62.3*	0.8	5.7	-29.3
Cc1ccc(SCCC(=O)N/N=C/c2ccccc2O)cc1	-3.7	23.6	76.9*	0.8	-9.8	34.4
O=C(c1cccc(C(F)(F)F)c1)N1CCOc2ccccc21	1.1	nt	28.0	nt	nt	nt
CCNC(=O)CCn1nc(-c2ccc(C)cc2)c2ccccc2c1=O	-4.6	nt	-3.5	nt	nt	nt
Cc1ccc(-c2ccc(C(=O)Nc3cccc(F)c3)o2)c2ccccc12	10.2	7.7	27.5	0.9	27.8	nt
